One test has as its system Candida albicans. The test can be described thus: Antifungal activity against Candida albicans after 48 hrs by micro broth dilution method. Format: functional. The procedure, abridged: (§1)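 Micro broth dilution per NCCLS in RPMI 1640 buffered with MOPS. Inoculum 1-5 × 10³ cells/mL. Plates kept in a moist chamber at 35 °C. Absorbance read at 492 nm after 48 h (C. albicans, C. parapsilosis), 72 h (A. fumigatus, S. schenckii, C. neoformans) or 96 h (T. mentagrophytes). MIC taken as 90% growth inhibition versus control.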

In a further test the test system is Cryptococcus neoformans. Briefly: Antifungal activity against Cryptococcus neoformans after 72 hrs by micro broth dilution method. Format: functional. The procedure, abridged:
as §1

A further test has as its system Sporothrix schenckii. The test can be described thus: Antifungal activity against Sporothrix schenckii after 72 hrs by micro broth dilution method. It is filed as functional. The procedure, abridged:
as §1

Test [1] has as its system HeLa. The test can be described thus: Antiproliferative activity against human HeLa cells at 20 uM after 24 hrs by sulforhodamine B assay. It is filed as functional. The procedure, abridged: (§2)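 HeLa cells grown in Eagle's MEM with 10% FBS at 37 °C under 5% CO2. Seeded at 1 × 10⁵ cells/mL and medium replaced after 24 h. Compounds added from DMSO stocks (final DMSO below 0.1%; DMSO vehicle as control) for one cell cycle (24 h). Cells stained with 0.4% sulforhodamine B and protein-bound dye read at 560 nm.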

Test [2] deals with HeLa. Briefly: Antiproliferative activity against human HeLa cells at 5 uM after 24 hrs by sulforhodamine B assay. Format: functional. The procedure, abridged: as §2
(In general: The SRB assay estimates cell density from bound dye.)

Test [3] relates to HeLa. The test can be described thus: Antiproliferative activity against human HeLa cells at 1 uM after 24 hrs by sulforhodamine B assay. Format: functional. Put shortly:
as §2

The test system of test [4] is Trichophyton mentagrophytes. The test can be described thus: Antifungal activity against Trichophyton mentagrophytes after 96 hrs by micro broth dilution method. Format: functional. Put shortly:
as §1
A general note: Dilution methods test growth across graded concentrations, often in twofold steps.

A further test concerns Aspergillus fumigatus. Briefly: Antifungal activity against Aspergillus fumigatus after 72 hrs by micro broth dilution method. Format: functional. Put shortly: as §1
The next test concerns Candida parapsilosis. Briefly: Antifungal activity against Candida parapsilosis ATCC 22019 after 48 hrs by micro broth dilution method. The note with it: Lodderomyces parapsilosis, ATCC 22019, 48 h. Format: functional. Put shortly: as §1
The subject of test [5] is HeLa. Briefly: Induction of apoptosis in human HeLa cells at 5 uM after 24 hrs by annexin 5-propidium iodide staining mathod. Format: functional, cell-based. The procedure, abridged:
(§3)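 HeLa cells grown on coverslips at 5 × 10⁴ cells/mL and incubated 24 h with 5 µM compound. Stained with FITC-Annexin V (early apoptosis) and propidium iodide (late apoptosis/necrosis) using a kit. Imaged by DIC for morphology and by fluorescence.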

For test [6], the system named is HeLa. The test can be described thus: Induction of apoptosis in human HeLa cells assessed as morphological changes at 5 uM after 24 hrs by differential interference contrast microscopy. Format: functional, cell-based. Put shortly:
as §3

Test [7] deals with HeLa. The test can be described thus: Induction of apoptosis in human HeLa cells assessed as cell population at mitosis at 5 uM after 24 hrs. Format: functional. Put shortly: (§4)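 HeLa cells grown on coverslips and exposed 24 h to compound (5, 10, 20 µM or none). Microtubules stained with mouse anti-α-tubulin and FITC anti-mouse IgG, chromosomes with DAPI. Mitotic cells scored by fluorescence microscopy.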

Test [8] has as its system HeLa. The test can be described thus: Induction of apoptosis in human HeLa cells assessed as cell population at mitosis at 10 uM after 24 hrs. It is filed as functional. The procedure, abridged: as §4
For test [9], the system named is HeLa. Briefly: Induction of apoptosis in human HeLa cells assessed as cell population at mitosis at 20 uM after 24 hrs. Format: functional. The procedure, abridged: as §4
Test [10] has as its system HeLa. Briefly: Antiproliferative activity against human HeLa cells at 34 uM after 24 hrs by sulforhodamine B assay. Format: functional.
The test system of test [11] is HeLa. The test can be described thus: Induction of apoptosis in human HeLa cells assessed as blockade of cell cycle progression at mitosis after 24 hrs. Format: functional, cell-based. Put shortly:
as §4

Values after ≈ are worked out from the molar mass of the structure shown. Active and inactive are the calls of the source. The rule behind the calls is not given here.

In general, MIC refers to the lowest concentration that inhibits growth of the organism. Lower therefore signals inhibition by little substance. One may read the inhibition as the share of the control response that was lost under treatment. Read a low inhibition as a response near the control.

For the molecule NYSTATIN, the values for the MIC against Candida albicans, with Cryptococcus neoformans and in the test with Sporothrix schenckii were 7.8 µg/mL, 3.5 µg/mL and 13.2 µg/mL, respectively.
The molecule `O=c1c2[nH]c3ccccc3sc=2c(=O)c2ccccc12` had an inhibition at 20 µM in the test with HeLa [1] of 42%. The molecule also had an inhibition at 5 µM in the test on HeLa [2] of 6.5%. Also, in the test with HeLa [3], testing at 1 µM gave an inhibition of 5.5%. Moreover, the MIC in the test on Candida albicans is more than 50 µg/mL; in the test with Cryptococcus neoformans, more than 50 µg/mL; with Sporothrix schenckii, 50 µg/mL (≈ 179 µM); in test [4], more than 50 µg/mL; in the test on Aspergillus fumigatus it was more than 50 µg/mL; with Candida parapsilosis, more than 50 µg/mL.
On to `COc1cccc(SC2=C(Sc3cccc(OC)c3)C(=O)c3ccccc3C2=O)c1`, for which, in the test with HeLa [1], the inhibition at 20 µM was determined as 100%. The molecule further had an inhibition at 5 µM in the test with HeLa [2] of 76%. In the test on HeLa [3], this molecule had an inhibition at 1 µM of 64%. Besides, the outcome with HeLa [5] and with HeLa [6] was Active. Moreover, the Activity in the test with HeLa [7] turned out to be 3.5%; with HeLa [8] it was 3.8%; with HeLa [9], 4.2%. Besides, the MIC in the test on Candida albicans was more than 50 µg/mL; in the test with Cryptococcus neoformans it was more than 50 µg/mL; with Sporothrix schenckii, more than 50 µg/mL; in test [4], 50 µg/mL (≈ 115 µM); with Aspergillus fumigatus it was more than 50 µg/mL; against Candida parapsilosis it was more than 50 µg/mL.
Turning to `Clc1ccc(COC(Cn2ccnc2)c2ccc(Cl)cc2Cl)c(Cl)c1` (stereo not given) [MICONAZOLE], the minimum inhibitory concentration (MIC) is 25 µg/mL (≈ 60.1 µM) against Candida albicans, 12.5 µg/mL (≈ 30 µM) in the test on Cryptococcus neoformans, less than 0.78 µg/mL in test [4] and 12.5 µg/mL (≈ 30 µM) in the test on Aspergillus fumigatus.
On to `COc1ccc2c(c1OC)C(=O)O[C@@H]2[C@H]1c2c(cc3c(c2OC)OCO3)CCN1C` [NOSCAPINE], for which the inhibition at 34 µM in the test with HeLa [10] amounted to 50%.
In the test with HeLa [1], `O=C1C(Sc2ccccc2)=C(Sc2ccccc2)C(=O)c2ccccc21` registered an inhibition at 20 µM of 100%. Further, in the test with HeLa [2], the inhibition at 5 µM was 60%. In the test with HeLa [3], this molecule gave an inhibition at 1 µM of 51%. For the same molecule, the outcome in the test on HeLa [5] and in the test on HeLa [6] was Active. Further, the outcome in the test on HeLa [11] was inactive. Further, the MIC against Candida albicans was more than 50 µg/mL; in the test on Cryptococcus neoformans, more than 50 µg/mL; against Sporothrix schenckii it was 50 µg/mL (≈ 134 µM); in [4] it was more than 50 µg/mL; with Aspergillus fumigatus, more than 50 µg/mL; against Candida parapsilosis, more than 50 µg/mL.
On to `O=C1C(Cl)=C(Sc2ccccc2)C(=O)c2ccccc21`, for which at 20 µM the inhibition with HeLa [1] was 73%. In addition, the inhibition at 5 µM with HeLa [2] came to 29%. Further, in the test on HeLa [3], the inhibition at 1 µM came out at 15%. Further, the MIC against Candida albicans came out at 6.25 µg/mL (≈ 20.8 µM); in the test with Cryptococcus neoformans it was 6.25 µg/mL (≈ 20.8 µM); against Sporothrix schenckii, 1.56 µg/mL (≈ 5.19 µM); in test [4], 1.56 µg/mL (≈ 5.19 µM); in the test with Aspergillus fumigatus it was 12.5 µg/mL (≈ 41.6 µM); against Candida parapsilosis, 6.25 µg/mL (≈ 20.8 µM).
`O=C1C(Cl)=C(Cl)C(=O)c2ccccc21` [Dichlon] came in with an inhibition at 20 µM in the test on HeLa [1] of 49%. Besides, in the test with HeLa [2], at 5 µM the inhibition was 43%. The molecule also gave an inhibition at 1 µM in the test on HeLa [3] of 28%. The MIC in the test with Candida albicans was 0.78 µg/mL (≈ 3.44 µM); against Cryptococcus neoformans, 3.12 µg/mL (≈ 13.7 µM); against Sporothrix schenckii, 0.78 µg/mL (≈ 3.44 µM); in test [4] it was 1.56 µg/mL (≈ 6.87 µM); in the test with Aspergillus fumigatus, 1.56 µg/mL (≈ 6.87 µM); against Candida parapsilosis, 1.56 µg/mL (≈ 6.87 µM).
`O=C1C(Sc2cccc3ccccc23)=C(Sc2cccc3ccccc23)C(=O)c2ccccc21` showed an inhibition at 20 µM with HeLa [1] of 46%. At 5 µM the inhibition in the test with HeLa [2] was 30%. In the test on HeLa [3], this molecule gave an inhibition at 1 µM of 22%. The MIC (with Candida albicans; in the test on Cryptococcus neoformans; in the test on Sporothrix schenckii; in test [4]; against Aspergillus fumigatus; against Candida parapsilosis) was more than 50 µg/mL each time.
Turning to `O=C1C(Cl)=C(Sc2cccc3ccccc23)C(=O)c2ccccc21`, in the test on HeLa [1], testing at 20 µM gave an inhibition of 69%. Also, the inhibition at 5 µM in the test with HeLa [2] was 22%. The molecule further displayed an inhibition at 1 µM in the test on HeLa [3] of 0%. The MIC against Candida albicans was found to be 50 µg/mL (≈ 143 µM); against Cryptococcus neoformans, 50 µg/mL (≈ 143 µM); in the test with Sporothrix schenckii, 6.25 µg/mL (≈ 17.8 µM); in test [4], 6.25 µg/mL (≈ 17.8 µM); in the test on Aspergillus fumigatus, 50 µg/mL (≈ 143 µM); against Candida parapsilosis, 50 µg/mL (≈ 143 µM).
In the test on HeLa [1], `O=c1c2[nH]c3ccc4ccccc4c3sc=2c(=O)c2ccccc12` gave an inhibition at 20 µM of 42%. In the test on HeLa [2], this molecule returned an inhibition at 5 µM of 19%. In the test on HeLa [3], this molecule gave an inhibition at 1 µM of 12%. Also, the minimum inhibitory concentration (MIC) was more than 50 µg/mL against Candida albicans; more than 50 µg/mL in the test on Cryptococcus neoformans; 50 µg/mL (≈ 152 µM) against Sporothrix schenckii; more than 50 µg/mL in test [4]; more than 50 µg/mL in the test on Aspergillus fumigatus; more than 50 µg/mL against Candida parapsilosis.
`COc1ccc2[nH]c3c(=O)c4ccccc4c(=O)c=3sc2c1` yielded an inhibition at 20 µM in the test with HeLa [1] of 77%. At 5 µM the inhibition in the test on HeLa [2] was 20%. Besides, the inhibition at 1 µM in the test with HeLa [3] was 8.5%. In addition, the MIC in the test with Candida albicans was more than 50 µg/mL; against Cryptococcus neoformans, more than 50 µg/mL; against Sporothrix schenckii it was more than 50 µg/mL; in test [4], 50 µg/mL (≈ 162 µM); with Aspergillus fumigatus it was more than 50 µg/mL; in the test on Candida parapsilosis, more than 50 µg/mL.
As to `COc1cccc(SC2=C(Cl)C(=O)c3ccccc3C2=O)c1`, the inhibition at 20 µM with HeLa [1] amounted to 74%. Besides, in the test with HeLa [2], the inhibition at 5 µM is 48%. Moreover, in the test on HeLa [3], the inhibition at 1 µM came to 39%. Moreover, the MIC with Candida albicans came out at 25 µg/mL (≈ 75.6 µM); against Cryptococcus neoformans, 25 µg/mL (≈ 75.6 µM); against Sporothrix schenckii, 3.12 µg/mL (≈ 9.43 µM); in test [4], 3.12 µg/mL (≈ 9.43 µM); against Aspergillus fumigatus, 25 µg/mL (≈ 75.6 µM); in the test with Candida parapsilosis, 25 µg/mL (≈ 75.6 µM).
For `C[C@@H]1[C@H](O)[C@@H](C)/C=C/C=C/C=C/C=C/C=C/C=C/C=C/[C@H](O[C@@H]2O[C@H](C)[C@@H](O)[C@H](N)[C@@H]2O)C[C@@H]2O[C@](O)(C[C@@H](O)C[C@@H](O)[C@H](O)CC[C@@H](O)C[C@@H](O)CC(=O)O[C@H]1C)C[C@H](O)[C@H]2C(=O)O` [AMPHOTERICIN B], the figures for the MIC (against Candida albicans; in the test with Cryptococcus neoformans; in test [4]) were 0.39 µg/mL (≈ 0.422 µM), 0.78 µg/mL (≈ 0.844 µM) and 1.56 µg/mL (≈ 1.69 µM), respectively.
With `OC(Cn1cncn1)(Cn1cncn1)c1ccc(F)cc1F` [FLUCONAZOLE], the MIC against Candida albicans worked out at 1 µg/mL (≈ 3.27 µM); against Cryptococcus neoformans, 1 µg/mL (≈ 3.27 µM); against Sporothrix schenckii, 2 µg/mL (≈ 6.53 µM); in [4] it was 0.5 µg/mL (≈ 1.63 µM); in the test on Aspergillus fumigatus, 2 µg/mL (≈ 6.53 µM); against Candida parapsilosis, 2 µg/mL (≈ 6.53 µM).

(Values after ChEMBL document CHEMBL1138562, “2,3-Disubstituted-1,4-naphthoquinones, 12H-benzo[b]phenothiazine-6,11-diones and related compounds: synthesis and biological evaluation as potential antiproliferative and antifungal agents” (2009).)
